# Measured values gathered from unrelated publications.
# Each line is one published result; the experiments were not run side by side.
# MAOB: Amine oxidase [flavin-containing] B (MAOB, Homo sapiens, UniProt P27338)
SMILES,target,read-out,mode,technique,setting,IC50 [µM]
Cc1cc(SCc2sc(-c3ccc(C(F)(F)F)c(F)c3)nc2C)ccc1OCC(=O)O,"Retinoic acid receptor RXR-alpha (RXRA, Homo sapiens, UniProt P19793)",reporter gene,antagonist,luciferase,,22.9
C#CCNc1nc(NCCCCC2CCN(Cc3ccccc3)CC2)c(C#N)cc1C#N,MAOB,enzyme activity,inhibitor,fluorescence,with preincubation,> 50
COc1ccc2c(c1)[nH]c1c(C)nccc12,MAOB,enzyme activity,inhibitor,,,37.5
CCCCNNC(=O)c1ccc(Br)cc1,"Histone deacetylase 9 (HDAC9, Homo sapiens, UniProt Q9UKV0)",enzyme activity,inhibitor,fluorescence,,> 100
O=c1c2ccccc2[se]n1-c1ccccc1,"ung (Escherichia coli, UniProt P12295)",enzyme activity,inhibitor,,,> 200
CSCC[C@@H]1NC(=O)[C@H](CC(N)=O)NC(=O)[C@H](CCCNC(=N)N)NC(=O)[C@H]([C@@H](C)O)NC(=O)[C@H](Cc2ccc(O)cc2)NC(=O)[C@@H](NC(=O)[C@H](C)N)CSSC[C@@H](C(N)=O)NC(=O)[C@H](CCC(N)=O)NC(=O)[C@H](CC(N)=O)NC1=O,"Lysine-specific demethylase 4C (KDM4C, Homo sapiens, UniProt Q9H3R0)",enzyme activity,inhibitor,TR-FRET,,406
COc1ccc(/C=C/C(=O)N2CCN(Cc3ccccc3)CC2)cc1OC,MAOB,enzyme activity,inhibitor,fluorescence,,1.9
COc1cc(C(=O)N2CC[C@@H](O)[C@@H](N)C2)cc2nc(-c3cc4ccccc4n3CC3CC3)n(C)c12,MAOB,enzyme activity,inhibitor,,,15.8
C#CCNc1nc(NCCC2CCN(Cc3ccccc3)CC2)c(C#N)c(-c2ccccc2)c1C#N,MAOB,enzyme activity,inhibitor,fluorescence,with preincubation,> 100
O=[N+]([O-])c1cc(Cl)c(O)c(Cl)c1,"Sulfotransferase 1A1 (SULT1A1, Homo sapiens, UniProt P50225)",enzyme activity,inhibitor,,,0.245
C#CCNc1nc(NCCCCC2CCN(Cc3ccccc3)CC2)c(C#N)c(-c2ccccc2)c1C#N,MAOB,enzyme activity,inhibitor,fluorescence,with preincubation,> 100
CC[C@H](C)[C@H](NC(=O)[C@H](Cc1c[nH]c2ccccc12)NC(=O)[C@H](C)NC(=O)[C@@H]1CSCC(=O)N[C@@H](Cc2ccc(O)cc2)C(=O)NCC(=O)N[C@@H](CCC(N)=O)C(=O)N[C@@H](CO)C(=O)N[C@@H](Cc2c[nH]cn2)C(=O)N[C@@H](CO)C(=O)N[C@@H](C)C(=O)N[C@@H](Cc2c[nH]c3ccccc23)C(=O)N1)C(=O)N[C@@H](CC(N)=O)C(=O)N[C@@H](Cc1ccc(O)cc1)C(=O)N[C@@H](CC(N)=O)C(=O)N1CCC[C@H]1C(N)=O,"Pancreatic alpha-amylase (Homo sapiens, UniProt P04746)",enzyme activity,inhibitor,absorbance,,6
